Compounds with a hit are over-represented: about 2.9% of the library has one in this group of screens.
MEKK3 PB1 HTS: modulators of MEKK3-MEK5 PB1 binding, primary screen, biochemical, wildtype MEKK3, multiplex bead flow cytometry, Alexa488-MEK5. Mitogen-activated protein kinase kinase kinase 3 (Homo sapiens), Q99759. bead-based flow cytometry, Alexa488-MEK5 binding to MEKK3; actives lie on both sides; 0 = blocked by unlabeled MEK5, 100 = vehicle. binding response (% of control), % at 10 µM. hit rate 1.4% among 290,000;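 active = binding response more than 3 SD above or below the average of its plate-row segment, actives on both sides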;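 note: Alexa488 bead fluorescence after subtracting the streptavidin-only scavenger bead signal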
Target sequence (Q99759 whole entry, looked up): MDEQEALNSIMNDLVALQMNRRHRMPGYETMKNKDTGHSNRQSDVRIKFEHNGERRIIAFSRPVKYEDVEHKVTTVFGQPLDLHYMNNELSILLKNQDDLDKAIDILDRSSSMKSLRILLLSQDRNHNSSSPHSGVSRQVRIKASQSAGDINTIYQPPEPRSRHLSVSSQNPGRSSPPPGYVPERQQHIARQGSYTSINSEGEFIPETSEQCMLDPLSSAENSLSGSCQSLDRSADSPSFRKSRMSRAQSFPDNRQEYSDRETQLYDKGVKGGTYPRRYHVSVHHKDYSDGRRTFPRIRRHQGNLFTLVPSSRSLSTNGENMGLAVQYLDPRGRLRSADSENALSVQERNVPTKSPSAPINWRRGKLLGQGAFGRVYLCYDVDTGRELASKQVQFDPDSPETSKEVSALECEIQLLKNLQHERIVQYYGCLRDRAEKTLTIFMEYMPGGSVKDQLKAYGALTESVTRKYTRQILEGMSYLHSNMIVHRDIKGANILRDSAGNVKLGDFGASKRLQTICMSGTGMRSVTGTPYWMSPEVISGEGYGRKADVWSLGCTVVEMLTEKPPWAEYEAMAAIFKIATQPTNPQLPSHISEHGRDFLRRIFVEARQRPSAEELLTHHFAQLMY
MEKK2 mut-MEK5: MEK5 binding signal on mutant MEKK2 PB1, primary screen, biochemical, multiplex bead flow cytometry, Alexa488-MEK5. Alexa488-MEK5 binding to MEKK2 mutant. percent response, % at 10 µM. hit rate 0.35% among 290,000; in the data active = percent response above about 24%, passing the limit was not always enough
MEKK2 WT-MEK5: modulators of MEK5 binding to wildtype MEKK2, primary screen, biochemical, multiplex bead flow cytometry, Alexa488-MEK5; Mitogen-activated protein kinase kinase kinase 2 (Homo sapiens), Q9Y2U5; Alexa488-MEK5 binding to MEKK2 WT; actives lie on both sides; binding response (% of control), % at 10 µM; hit rate 1.1% among 290,000; AID 1531, 2009; in the data active = binding response below about 67% or above about 130%
UBC13 polyUb: UBC13 polyubiquitin chain formation inhibitors, primary screen, biochemical, TR-FRET, uHTS; Ubiquitin-conjugating enzyme E2 N (Homo sapiens), P61088; inhibition, % at 20 µM; hit rate 0.47% among 330,000; AID 485273, 2010; in the data active = inhibition above about 45%, passing the limit was not always enough
Apaf1 inhib: inhibitors of human Apaf-1 apoptosome, primary screen, biochemical, DEVD-Rh110 fluorescence, uHTS | reconstituted apoptosome caspase-3 activity | AID 489030, 2010 | inhibition, % at 20 µM | hit rate 0.71% among 330,000 | Apoptotic protease-activating factor 1 (Homo sapiens), O14727; active = inhibition of at least 40% at 20 µM;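 note: plate controls were DMSO wells for no effect and DEVD-CHO caspase inhibitor wells for full effect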
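System: reconstituted apoptosome with Apaf-1, cytochrome c, caspase-9, procaspase-3, dATP; Signal: Rh110 fluorescence intensity; Schedule: 30 min compound preincubation, 50 min activation, room temperature; Reagent: cytochrome c trigger plus (Z-DEVD)2-Rh110 caspase-3 substrate.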
MEKK2wt confirm: modulators of MEK5 binding to wildtype MEKK2, confirmation, biochemical, single concentration, multiplex bead flow cytometry; binding response (% of control), % at 10 µM; Alexa488-MEK5 binding to MEKK2 WT; actives lie on both sides; AID 1892, 2009; hit rate 2.4% among 5,900; shares compounds with MEKK3 PB1 HTS; in the data active = binding response below about 16% or above about 210%; inactive = in between
MEKK2mut confirm: mutant MEKK2 PB1-MEK5 binding signal retest – biochemical, single concentration, multiplex bead flow cytometry, confirmation; shares compounds with MEKK3 PB1 HTS; Alexa488-MEK5 binding to MEKK2 mutant; percent response, % at 10 µM; hit rate 2% among 5,900; in the data active = percent response mostly above about 71%, no sharp cut-off; inactive = mostly below about 38%;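 note: higher means compound restores mutant binding toward wildtype level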
MEKK3-MEK5 inh: MEKK3 wild-type PB1 binding to MEK5, inhibitors, confirmation, biochemical, bead multiplex flow cytometry, single concentration, wildtype | shares compounds with MEKK3 PB1 HTS | Alexa488-MEK5 binding to MEKK3; stronger effect = lower value | binding response (% of control), % at 10 µM | hit rate 1.8% among 5,900;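 active = binding response below 72% of control, or above a set upper limit, though filed actives all read lower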;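 note: 100% = DMSO only wells and 0% = binding blocked by excess unlabeled MEK5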
Casp3 counter: CASP3 inhibitor validation, counterassay for project on UBE2N polyubiquitination blockers, biochemical, one dose; shares compounds with UBC13 polyUb; Recombinant caspase-3, Caspase-Glo 3/7 luminescence, 60 min; inhibition, % at 20 µM; hit rate 4% among 1,400; AID 488856, 2010;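 active = mean inhibition across replicates above about 26%, limit read from the data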;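 note: plate controls were DMSO with caspase-3 for no effect and DMSO wells lacking enzyme for full effect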
UBC13 confirm: UBC13 polyubiquitination inhibitors, single-point retest, confirmation, biochemical, TR-FRET, single concentration; shares compounds with UBC13 polyUb; inhibition, % at 10 µM; hit rate 68% among 1,400; AID 488859, 2010; in the data active = inhibition above about 45%
Apaf-1 inh conf2: Apaf-1 inhibitors, single-dose retest, confirmation, biochemical, fluorescence, DEVD-Rh110, 20 µM; reconstituted apoptosome, caspase-3 DEVD-Rh110 fluorescence; hit rate 25% among 1,800; shares compounds with Apaf1 inhib; AID 504614, 2011; inhibition, % at 20 µM;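 active = mean inhibition of at least 40% at 20 µM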;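 note: plate controls were DMSO wells for no effect and DEVD-CHO caspase inhibitor control wells for full effect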
Rh110 interf inh: Rh110 fluorescence interference by putative Apaf-1 inhibitors, confirmation, artefact control for Apaf-1 inhibitor project, biochemical, 20 µM; quenched caspase reaction; 1,800 tested, under 10 active; activation (fluorescence interference), % at 20 µM; shares compounds with Apaf1 inhib;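 active = signal rise of 40% or more at 20 µM, treated as a fluorescence artifact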
Fluor interf inh: fluorescence interference of Apaf-1 inhibitor hits, dose response, artefact control for Apaf-1 inhibitor project. shares compounds with Apaf1 inhib. fluorescence interference counterscreen, Apaf-1 assay format. IC50, µM. 460 tested, under 10 active. AID 588538, 2011; call rule not given here
Starred values were filed as active, the others as inactive; x = not tested or not shown; [ ] = another dose, or the depositor's remark.

SMILES	MEKK3 PB1 HTS	MEKK2 mut-MEK5	MEKK2 WT-MEK5	UBC13 polyUb	Apaf1 inhib	MEKK2wt confirm	MEKK2mut confirm	MEKK3-MEK5 inh	Casp3 counter	UBC13 confirm	Apaf-1 inh conf2	Rh110 interf inh	others
O=C(NCCCN1CCc2ccccc2C1)C1CCN(c2nnc(-n3cccc3)s2)CC1	115	55*	219*	32	51*	186	62	113	x	x	24	9
CCC(C)(C)NC(=O)c1cc(S(=O)(=O)N2CCCCC2)ccc1N1CCOCC1	109	-4	103	2	-11	x	x	x	x	x	x	x
CCCCCc1ccc(OCCCC[n+]2ccc(C)cc2)c(CCCCC)c1	106	16	186*	42	56*	177	40	110	x	x	37	12
CN(C)CC/C=C1\c2ccccc2Sc2ccc(Cl)cc21	72*[inhibitor]	17	164*	12	49*	136	16	99	x	x	16	6
C#CCOCCOCCOCCNc1nc(N2CCN(C(=O)CCCCCCCCCCNC(=O)[C@H](CCCCN)n3cc(CCO)nn3)CC2)nc(N2CCN(C(=O)CCCCCCCCCCNC(=O)[C@@H]([C@H](C)O)n3cc(C)nn3)CC2)n1	x	x	x	121*	59*	x	x	x	2	122*	31	6
CCc1ccc(OCC(O)CN2CCC(CN3C(=O)c4cccc5cccc(c45)C3=O)CC2)cc1 (centres undefined)	118	1	148*	61*	42*	199	43	108	4	65*	13	-10
COC(=O)C1CCN(c2ccc([N+](=O)[O-])cc2)CC1	90	-3	94	-19	-6	x	x	x	x	x	x	x
CCCCCCCCCCC[N+](C)(C)CC/C=C1/c2ccccc2Sc2ccc(Cl)cc21	97	143*	278*	106*	75*	195	60	111	3	118*	88*	28	Fluor interf inh=>100
CCCCCc1cc(=O)oc2c(C(CCN3CCCC(C)C3)c3cc(OC)c(OC)c(OC)c3)c(OC)cc(OC)c12 (centres undefined)	115	29*	163*	67*	60*	203	45	110	0	40	18	7

Screening results as filed in PubChem.
